Calls of active or inactive are those of the source. No cut-off for these calls is given here.
Tests used:
[1] = molecular target: Integrin alpha-IIb/beta-3 (Homo sapiens, UniProt P05106+P08514); test: Inhibition of human integrin alpha2b beta3 receptor by fibrinogen competitive binding assay; format: protein-complex assay
Procedure, shortened: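 Platelet αIIbβ3, affinity-purified, adsorbed at 1 μg/mL in Tris buffer (2 mM CaCl2, 1 mM MgCl2 and MnCl2, pH 7.5) for 1 h at room temperature, then blocked with 1% albumin. Exposed 30 min to excess biotinylated fibrinogen with varied compound levels. Detection used anti-biotin–alkaline phosphatase and p-nitrophenyl phosphate, read at 405 nm. IC50 derived from at least two pooled dose-response experiments.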

[2] = molecular target: Integrin alpha-V/beta-3 (Homo sapiens, UniProt P05106+P06756); test: Inhibition of human integrin alphav beta3 receptor by biotinylated vitronectin competitive binding assay; format: protein-complex assay
Procedure, shortened: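 Placenta-derived human αvβ3 adsorbed at 500 ng/mL in Tris buffer (2 mM CaCl2, 1 mM MgCl2 and MnCl2, pH 7.5), 1 h RT, then blocked with 1% albumin. Incubated 30 min with excess biotinylated vitronectin plus graded compound. Bound ligand detected with anti-biotin–alkaline phosphatase and p-nitrophenyl phosphate at 405 nm. IC50 taken from pooled dose-response curves of at least two experiments.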

[3] = species: Homo sapiens; test: Selectivity index, ratio of IC50 for human integrin alpha2b beta3 receptor to IC50 for human integrin alphav beta3 receptor
[4] = tested on: HOP; test: Inhibition of HOP cell adhesion on vitronectin coated plate by colorimetric method; format: functional, cell-based; conditions: Homo sapiens
Procedure, shortened: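 HOP cells (bone marrow stromal, second subculture) preincubated 1 h at 37 °C with compound (10-4 to 10-12 M final) in serum-free IMDM, then 100 μL of 32000 cells/mL seeded on wells coated with human plasma vitronectin (5 μg/mL); adhesion 30 min at 37 °C. Adherent cells read via p-nitrophenyl N-acetyl β-D-glucosaminide hydrolysis, 405 nm. Expressed as absorbance ratio to untreated cells; ≥2 experiments, n = 6 wells.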

Compound | IC50 [1] [µM] | IC50 [2] [µM] | Ratio IC50 [3] | Activity [4]
NCCCCOc1ccc(C[C@H](NS(=O)(=O)c2cccc(C(F)(F)F)c2)C(=O)O)cc1N | 0.154 | 0.428 | 0.35 | 
CC(=O)Nc1cc(C[C@H](NS(=O)(=O)c2cccc(C(F)(F)F)c2)C(=O)O)ccc1OCCCCNc1cc(C)ccn1 | 0.038 | 0.0007 | 54 | 
N=C(N)NCCC[C@H](NC(=O)CN)C(=O)NCC(=O)N[C@@H](CC(=O)O)C(=O)N[C@@H](CO)C(=O)O |  |  |  | Active
Cc1ccnc(NCCCCOc2ccc(C[C@H](NS(=O)(=O)c3cccc(C(F)(F)F)c3)C(=O)O)cc2NC(=O)COCCOCCOCCN)c1 | 0.028 | 0.0009 | 31 | 
Cc1ccnc(NCCCCOc2ccc(C[C@H](NS(=O)(=O)c3cccc(C(F)(F)F)c3)C(=O)O)cc2N)c1 | 0.106 | 0.0006 | 177 | Active
NC(N)=NCCCOc1ccc(C[C@H](NS(=O)(=O)c2cccc(C(F)(F)F)c2)C(=O)O)cc1N | 0.027 | 0.0076 |  | 
Nc1cc(C[C@H](NS(=O)(=O)c2cccc(C(F)(F)F)c2)C(=O)O)ccc1OCCCN=C1NCCCN1 | 0.0213 | 0.0039 |  | 
Nc1cc(C[C@H](NS(=O)(=O)c2cccc(C(F)(F)F)c2)C(=O)O)ccc1OCCCNC1=NCCCN1 |  |  | 5.5 | 
Cc1cccc(NCCCCOc2ccc(C[C@H](NS(=O)(=O)c3cccc(C(F)(F)F)c3)C(=O)O)cc2N)n1 | 0.121 | 0.0017 | 71 | 
COCCOCCOCCOCC(=O)Nc1cc(C[C@H](NS(=O)(=O)c2cccc(C(F)(F)F)c2)C(=O)O)ccc1OCCCCNc1cc(C)ccn1 | 0.061 | 0.0005 | 122 | 
N=C(N)NCCCOc1ccc(C[C@H](NS(=O)(=O)c2cccc(C(F)(F)F)c2)C(=O)O)cc1N |  |  | 3.5 | 
N=C(N)NCCCCOc1ccc(C[C@H](NS(=O)(=O)c2cccc(C(F)(F)F)c2)C(=O)O)cc1N | 0.0073 | 0.0017 | 4.3 | 
CC(=O)Nc1cc(C[C@H](NS(=O)(=O)c2cccc(C(F)(F)F)c2)C(=O)O)ccc1OCCCc1ccc2c(n1)NCCC2 | 0.071 | 0.0006 | 118 | Active
Nc1cc(C[C@H](NS(=O)(=O)c2cccc(C(F)(F)F)c2)C(=O)O)ccc1OCCCCc1ccc2c(n1)NCCC2 | 0.355 | 0.0011 | 323 | 
Nc1cc(C[C@H](NS(=O)(=O)c2cccc(C(F)(F)F)c2)C(=O)O)ccc1OCCCCN=C1NCCCN1 | 0.101 | 0.0008 |  | 
Nc1cc(C[C@H](NS(=O)(=O)c2cccc(C(F)(F)F)c2)C(=O)O)ccc1OCCCc1ccc2c(n1)NCCC2 | 0.141 | 0.0001 | 1410 | 
Cc1ccnc(NCCCCOc2ccc(C[C@H](NS(=O)(=O)c3cccc(C(F)(F)F)c3)C(=O)O)cc2NC(=O)COCCOCCOCCOCCOCCOCCN)c1 | 0.038 | 0.0008 | 47 | 
Nc1cc(C[C@H](NS(=O)(=O)c2cccc(C(F)(F)F)c2)C(=O)O)ccc1OCCCCNc1ccccn1 | 0.07 | 0.0014 | 50 | 
Nc1cc(C[C@H](NS(=O)(=O)c2cccc(C(F)(F)F)c2)C(=O)O)ccc1OCCCNc1ccccn1 | 0.036 | 0.0012 | 30 | 
Nc1cc(C[C@H](NS(=O)(=O)c2cccc(C(F)(F)F)c2)C(=O)O)ccc1OCCCCNC1=NCCCN1 |  |  | 126 | 
NCCCOc1ccc(C[C@H](NS(=O)(=O)c2cccc(C(F)(F)F)c2)C(=O)O)cc1N | 0.429 | 0.138 | 3.1 | 
